Results of several laboratories.
Each line is one published result; the experiments were not run side by side.
Target: Mitogen-activated protein kinase 8 (MAPK8, Homo sapiens, UniProt P45983)

SMILES	test	setting	measurement	result
Cc1nn(C)cc1-c1nc2c(N3CCN(Cc4ccc(Cl)cc4)CC3)c(Cl)cnc2[nH]1	binding, competition with immobilised ligand	1 µM	remaining binding	93%
C#Cc1n[nH]c2c(-c3cn([C@@H](C)c4ccccc4)c(=O)[nH]c3=O)cc(F)cc12	enzyme activity, inhibitor	0.1 µM	inhibition	1.5%
COc1ncccc1-c1cnn2ccc(N3CCN(C(=O)OC(C)C)CC3)nc12	binding, competition with immobilised ligand	1 µM	remaining binding	100%
O=c1[nH]c2ccccc2n1C1CCN(Cc2ccc(-c3[nH]c4cc5ncnc5cc4nc3-c3ccccc3)cc2)CC1	cell-free assay	0.5 µM	remaining signal	89.6%
Cn1cncc1[C@](O)(COc1ccc(C#N)cc1-c1ccc(OC(F)(F)F)cc1)c1ccc(C#N)cc1	cell-free assay, competition with immobilised ligand	1 µM	remaining binding	100%
Cn1cc(-c2cc(F)cc(N3CCn4c(cc5c4CCCC5)C3=O)c2CO)cc(Nc2ccc(N3CCN(C4COC4)CC3)cn2)c1=O	enzyme activity, inhibitor	0.1 µM	inhibition	-1%
N#CC1(c2ccccn2)CCN(Cc2cc(C(=O)O)c(=O)n3ccccc23)CC1	cell-free assay, competition with immobilised ligand	1 µM	remaining binding	85%
Cn1cc(-c2cccc(N3CCc4c(sc5c4CC(C)(C)C5)C3=O)c2CO)cc(Nc2ccncn2)c1=O	enzyme activity, inhibitor	1 µM	inhibition	1%
C#Cc1n[nH]c2c(-c3cn(C(C)c4ccccn4)c(=O)[nH]c3=O)cc(F)cc12 (centres unmarked)	enzyme activity, inhibitor	1 µM	inhibition	-4.2%
Nc1ncc(-c2nc(N3CCOCC3)nc(N3CCOCC3)n2)c(C(F)F)n1	binding, competition with immobilised ligand	10 µM	remaining binding	86%
CC(C)(C)c1cc(C=C(C#N)C#N)cc(Br)c1O	enzyme activity, inhibitor	0.5 µM	remaining activity	90.4%
